In the library only some 3.5% were active in any assay of this set; here they are far more common.
PAFAH1B3 inh – PAFAH1B3 (human) inhibition. Q15102. recombinant PAFAH1B3, FP-rhodamine probe, fluorescence polarization. inhibition, % at 3.39 µM. 340,000 compounds, 0.28% hits. AID 492972;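 active means inhibition above the screen-wide average of all tested compounds plus 3 SD, cut at about 25% in these data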;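 further: 0% = enzyme with DMSO only and 100% = wells lacking PAFAH1B3 protein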
Target sequence (Q15102 whole entry, looked up): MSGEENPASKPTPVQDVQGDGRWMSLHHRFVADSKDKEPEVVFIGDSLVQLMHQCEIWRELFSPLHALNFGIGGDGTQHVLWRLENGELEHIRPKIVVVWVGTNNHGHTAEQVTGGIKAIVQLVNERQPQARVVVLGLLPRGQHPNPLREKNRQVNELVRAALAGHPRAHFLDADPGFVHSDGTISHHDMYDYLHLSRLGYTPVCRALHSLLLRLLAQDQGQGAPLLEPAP
PREPL inhibitor – inhibits the human prolyl oligopeptidase-like enzyme. Q4J6C6. recombinant PREPL, fluorescence polarization activity-based probe. inhibition, % at 5.96 µM. 320,000 compounds, 0.68% hits; in the data active means inhibition above about 43%;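 further: 0% = enzyme with DMSO and 100% = wells lacking enzyme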
Apaf1 inhib – inhibitors of human Apaf-1 apoptosome; O14727; inhibition, % at 20 µM; 330,000 compounds, 0.71% hits; reconstituted apoptosome caspase-3 activity, DEVD-Rh110 fluorescence; active means inhibition of at least 40% at 20 µM;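 further: plate controls were DMSO wells for no effect and DEVD-CHO caspase inhibitor wells for full effect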
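Material: reconstituted apoptosome with Apaf-1, cytochrome c, caspase-9, procaspase-3, dATP; medium: pH 7.5 Hepes buffer with CHAPS, BSA, DTT; also added: cytochrome c and DEVD-Rh110 substrate; timing: 30 min plus 50 min, RT; signal: Rh110 fluorescence intensity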
PAFAH1B2 inh – blocks human PAF acetylhydrolase 1b catalytic subunit 2 | 340,000 compounds, 1.2% hits | AID 492953 | recombinant PAFAH1B2, FP-rhodamine activity probe, fluorescence polarization | inhibition, % at 3.39 µM | P68402;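 active means inhibition above the mean of all tested compounds plus 3 SD, cut at about 24% in these data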;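 further: 0% = enzyme with DMSO and 100% = wells lacking PAFAH1B2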
Target sequence (P68402 whole entry, looked up): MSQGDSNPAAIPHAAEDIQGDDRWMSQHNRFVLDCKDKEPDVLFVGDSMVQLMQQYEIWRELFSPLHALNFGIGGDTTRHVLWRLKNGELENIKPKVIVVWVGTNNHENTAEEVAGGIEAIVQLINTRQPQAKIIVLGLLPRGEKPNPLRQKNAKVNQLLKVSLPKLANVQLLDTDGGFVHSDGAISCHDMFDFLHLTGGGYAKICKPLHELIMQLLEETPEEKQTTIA
pPAFAH FP inh – pPAFAH (human) enzyme inhibition. AID 463082. recombinant pPAFAH, FP-rhodamine probe fluorescence polarization. 330,000 compounds, 1.5% hits. inhibition, % at 3.39 µM;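 active means inhibition above the mean inhibition across the screen plus 3 SD, cut at about 25% in these data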;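 further: inhibitors block binding of the rhodamine activity-based probe so polarization drops; 0% = enzyme with DMSO and 100% = wells lacking pPAFAH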
PAFAH2 FP inh – PAFAH2 (human) inhibition | Q99487 | recombinant PAFAH2, FP-rhodamine activity probe, fluorescence polarization | inhibition, % at 3.39 µM | 340,000 compounds, 0.99% hits | AID 492956;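 active means inhibition above the mean over all tested compounds plus 3 SD, cut at about 30% in these data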;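 further: inhibitors block probe labeling of enzyme so polarization drops; 0% = enzyme with DMSO and 100% = wells lacking PAFAH2 protein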
* = called active by the depositor.

For CC(=O)Nc1ccc(NC(=O)C(C)c2cccc(C(=O)c3ccccc3)c2)cc1 (centres undefined) the results were PAFAH1B3 inh 6, PREPL inhibitor 3, Apaf1 inhib -9, PAFAH1B2 inh 3, pPAFAH FP inh 30* and PAFAH2 FP inh -5.
Screening CCOC(=O)C1CCCN(Cc2nc3ccc([N+](=O)[O-])cc3c(=O)n2-c2ccc(OC)cc2OC)C1 (centres undefined) returned PAFAH1B3 inh 10, PREPL inhibitor 11, Apaf1 inhib -8, PAFAH1B2 inh 6, pPAFAH FP inh 0 and PAFAH2 FP inh 6.
For CC(=O)Nc1c(C)cc(OCC(=O)O)cc1C the results were PAFAH1B3 inh 3, PREPL inhibitor -11, Apaf1 inhib -13, PAFAH1B2 inh 6, pPAFAH FP inh -2 and PAFAH2 FP inh -1.
O=S1(=O)c2ccccc2N=NN1Cc1cc(Cl)cc(Cl)c1 was read as PREPL inhibitor -11, Apaf1 inhib -4 and pPAFAH FP inh 33*.
COc1cc(C2NC(=O)NC(C)=C2C(=O)OC(C)C)ccc1OC(=O)c1ccco1 (centres undefined) was read as PAFAH1B3 inh 6, PREPL inhibitor 79*, Apaf1 inhib 3, PAFAH1B2 inh 10, pPAFAH FP inh -1 and PAFAH2 FP inh 6.
`COc1cccc(CN(C)C(=O)c2ccc(COc3ccc(Cl)cc3)cc2)c1OC` gave PAFAH1B3 inh -3, PREPL inhibitor 22, Apaf1 inhib 26, PAFAH1B2 inh 25*, pPAFAH FP inh 8 and PAFAH2 FP inh -7.
Cc1nc(-c2cccc(S(=O)(=O)N3CCC(C)CC3)c2)cs1 was read as PAFAH1B3 inh 1, PREPL inhibitor 1, Apaf1 inhib 25, PAFAH1B2 inh 30*, pPAFAH FP inh 1 and PAFAH2 FP inh 3.
Screening CCOc1cc(C2Nc3cccc4cccc(c34)N2)ccc1O returned PAFAH1B3 inh 40*, PREPL inhibitor 15, Apaf1 inhib 15, PAFAH1B2 inh 27*, pPAFAH FP inh 6 and PAFAH2 FP inh 41*.
Screening Nc1cc2c(cc1O)CCCC2 returned PAFAH1B3 inh 3, PREPL inhibitor 8, Apaf1 inhib 8, PAFAH1B2 inh 9, pPAFAH FP inh 31* and PAFAH2 FP inh 3.
COc1cc(C#Cc2ccc3cc(C(C)(C)O)oc(=O)c3c2)cc(OC)c1 was read as PAFAH1B3 inh 7, PREPL inhibitor 0, Apaf1 inhib 13, PAFAH1B2 inh -1, pPAFAH FP inh -3 and PAFAH2 FP inh -4.
Screening Cc1ccc(CNC(=O)c2nccnc2C(=O)O)cc1 returned PAFAH1B3 inh 1, PREPL inhibitor 1, Apaf1 inhib -4, PAFAH1B2 inh 6, pPAFAH FP inh 9 and PAFAH2 FP inh -1.
Screening CCn1c(=N)n(CC(=O)c2ccc(Cl)c(Cl)c2)c2ccccc21 returned PAFAH1B3 inh 12, PREPL inhibitor 39, Apaf1 inhib 22, PAFAH1B2 inh -3, pPAFAH FP inh 6 and PAFAH2 FP inh -1.
Screening COc1ccc(-c2cc(-c3ccccc3O)[nH]n2)cc1OC returned PAFAH1B3 inh 9, PREPL inhibitor 26, Apaf1 inhib 13, PAFAH1B2 inh 0, pPAFAH FP inh 9 and PAFAH2 FP inh -3.
O=C(O)c1ccc(-c2ccc(/C=C3\NC(=O)N(Cc4ccc(Cl)cc4)C3=O)o2)cc1Cl was read as PAFAH1B3 inh 22, Apaf1 inhib 10, PAFAH1B2 inh 8 and PAFAH2 FP inh 30*.
For C[C@@H](C(=O)NC1CCN(Cc2ccccc2)CC1)N1C(=O)N2CCc3c([nH]c4ccccc34)[C@@]2(C)C1=O the results were PAFAH1B3 inh -1, PREPL inhibitor 16, Apaf1 inhib 2, PAFAH1B2 inh 6, pPAFAH FP inh 3 and PAFAH2 FP inh -5.
Screening O=S(=O)(Nc1ccc(Cc2ccncc2)cc1)c1ccc(Br)s1 returned PAFAH1B3 inh 10, PREPL inhibitor 1, Apaf1 inhib 18, PAFAH1B2 inh 10, pPAFAH FP inh 26* and PAFAH2 FP inh 3.
